Activity calls are given as the source filed them. The rule behind the calls is not given here.
Columns and labels:
[1] = molecular target: RAC-beta serine/threonine-protein kinase (Homo sapiens, UniProt P31751); experiment: Inhibition of PKBbeta by radiometric filter binding assay
[2] = test system: PC-3M; experiment: Inhibition of PC3M cells by SRB assay after 96 hrs; assay type: functional; details: Homo sapiens
[3] = molecular target: cAMP-dependent protein kinase (PKA) (Homo sapiens, UniProt P22694+P17612+P22612); experiment: Inhibition of PKA by radiometric filter binding assay; assay type: protein assay
[4] = test system: HCT-116; experiment: Inhibition of HCT116 cells by SRB assay after 96 hrs; assay type: functional; details: Homo sapiens, HCT-116, 96 h
[5] = molecular target: Cytochrome P450 2D6 (Homo sapiens, UniProt P10635); experiment: Inhibition of CYP2D6; assay type: ADME
Cytochrome P450 2D6, sequence (P10635 whole entry): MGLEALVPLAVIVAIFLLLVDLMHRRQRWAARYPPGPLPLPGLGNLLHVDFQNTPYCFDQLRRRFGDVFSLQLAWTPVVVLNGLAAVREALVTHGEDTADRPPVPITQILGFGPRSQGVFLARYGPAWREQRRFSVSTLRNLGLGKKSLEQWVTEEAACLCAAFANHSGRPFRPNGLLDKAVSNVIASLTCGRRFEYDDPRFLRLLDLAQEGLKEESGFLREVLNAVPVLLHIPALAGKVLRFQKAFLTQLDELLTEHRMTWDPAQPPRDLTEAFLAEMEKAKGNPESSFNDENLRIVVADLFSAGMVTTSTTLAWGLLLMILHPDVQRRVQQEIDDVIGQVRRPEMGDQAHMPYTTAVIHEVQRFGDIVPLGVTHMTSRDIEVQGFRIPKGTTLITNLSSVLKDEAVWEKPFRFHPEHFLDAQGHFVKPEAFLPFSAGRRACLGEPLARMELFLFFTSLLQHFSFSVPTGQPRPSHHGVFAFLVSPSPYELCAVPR

[6] = molecular target: Cytochrome P450 2C19 (Homo sapiens, UniProt P33261); experiment: Inhibition of CYP2C19; assay type: ADME
Cytochrome P450 2C19, sequence (P33261 whole entry): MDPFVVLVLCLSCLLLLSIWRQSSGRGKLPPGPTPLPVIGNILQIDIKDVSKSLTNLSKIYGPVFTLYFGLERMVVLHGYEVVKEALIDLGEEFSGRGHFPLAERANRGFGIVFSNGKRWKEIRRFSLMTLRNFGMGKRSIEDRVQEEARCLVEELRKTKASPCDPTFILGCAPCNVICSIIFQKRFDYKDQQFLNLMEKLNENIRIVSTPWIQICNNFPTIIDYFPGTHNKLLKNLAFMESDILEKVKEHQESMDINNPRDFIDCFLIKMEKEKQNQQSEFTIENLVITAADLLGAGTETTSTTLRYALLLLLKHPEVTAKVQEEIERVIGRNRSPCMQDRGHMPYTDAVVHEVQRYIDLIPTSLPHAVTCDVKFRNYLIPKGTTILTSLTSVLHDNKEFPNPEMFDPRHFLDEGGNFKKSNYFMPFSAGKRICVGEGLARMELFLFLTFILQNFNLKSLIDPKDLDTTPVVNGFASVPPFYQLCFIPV

[7] = test system: U-87 MG; experiment: Inhibition of U87MG cells by SRB assay after 96 hrs; assay type: functional, U-87MG ATCC; details: Homo sapiens
[8] = test system: U-87 MG; experiment: Increase in pSer473-PKB protein levels in U87MG cells after 1 hr by Western blotting; assay type: functional, cell-based; details: Homo sapiens; U-87MG ATCC
Outline: (§1)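 U87MG glioblastoma cells were treated for 1 h across a titration of inhibitor concentrations. Phosphorylation states of PI3K-PKB-mTOR pathway components were then read out by Western blot with phospho-specific antibodies.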

[9] = test system: U-87 MG; experiment: Decrease in pGSK3-beta protein levels in U87MG cells after 1 hr by Western blotting; assay type: functional, cell-based; details: Homo sapiens; U-87MG ATCC; outline: as §1
[10] = molecular target: Cytochrome P450 3A4 (Homo sapiens, UniProt P08684); experiment: Inhibition of CYP3A4; assay type: ADME
Cytochrome P450 3A4, sequence (P08684 whole entry): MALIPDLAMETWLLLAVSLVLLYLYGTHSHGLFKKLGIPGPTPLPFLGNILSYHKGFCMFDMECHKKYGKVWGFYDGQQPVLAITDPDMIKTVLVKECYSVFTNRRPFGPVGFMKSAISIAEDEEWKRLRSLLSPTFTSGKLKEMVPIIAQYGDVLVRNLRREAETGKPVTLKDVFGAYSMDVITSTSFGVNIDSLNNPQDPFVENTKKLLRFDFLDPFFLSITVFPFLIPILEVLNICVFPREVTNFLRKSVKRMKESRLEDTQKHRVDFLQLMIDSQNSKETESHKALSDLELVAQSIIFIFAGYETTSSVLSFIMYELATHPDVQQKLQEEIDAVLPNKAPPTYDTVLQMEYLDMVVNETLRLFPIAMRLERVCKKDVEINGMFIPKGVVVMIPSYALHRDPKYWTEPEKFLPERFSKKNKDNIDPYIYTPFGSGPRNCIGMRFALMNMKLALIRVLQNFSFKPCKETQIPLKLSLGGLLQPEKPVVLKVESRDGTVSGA

[11] = molecular target: T1, Serine/threonine-protein kinase AKT (Homo sapiens, UniProt P31751+Q9Y243+P31749); experiment: Inhibition of GSK3-beta phosphorylation in U87MG cells by ELISA; assay type: functional, cell-based; details: u-87mg atcc
[12] = molecular target: T1, Serine/threonine-protein kinase AKT; experiment: Inhibition of GSK3-beta phosphorylation in PC3M cells after 1 hr by ELISA; assay type: functional, cell-based
[13] = test system: U-87 MG; experiment: Decrease in pFKHR protein levels in U87MG cells after 1 hr by Western blotting; assay type: functional, cell-based; details: Homo sapiens; U-87MG ATCC; outline: as §1
[14] = molecular target: T2, Cytochrome P450 1A2 (Homo sapiens, UniProt P05177); experiment: Inhibition of CYP1A2; assay type: ADME
T2 sequence (P05177 whole entry): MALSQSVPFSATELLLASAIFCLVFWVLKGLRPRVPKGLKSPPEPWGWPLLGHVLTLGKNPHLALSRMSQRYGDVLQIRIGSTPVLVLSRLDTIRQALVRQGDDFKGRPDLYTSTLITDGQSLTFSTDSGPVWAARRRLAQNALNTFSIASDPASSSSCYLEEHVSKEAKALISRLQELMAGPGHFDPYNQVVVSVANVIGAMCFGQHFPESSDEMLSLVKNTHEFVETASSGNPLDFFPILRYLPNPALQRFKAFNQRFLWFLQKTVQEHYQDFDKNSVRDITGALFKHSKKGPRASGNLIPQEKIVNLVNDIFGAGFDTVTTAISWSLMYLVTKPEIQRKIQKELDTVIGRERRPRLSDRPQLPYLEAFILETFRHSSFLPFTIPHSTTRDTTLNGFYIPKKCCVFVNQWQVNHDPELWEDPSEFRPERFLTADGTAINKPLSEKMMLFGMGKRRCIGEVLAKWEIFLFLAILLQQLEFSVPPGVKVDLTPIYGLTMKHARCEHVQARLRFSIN

[15] = test system: U-87 MG; experiment: Decrease in pS6 protein levels in U87MG cells after 1 hr by Western blotting; assay type: functional, cell-based; details: Homo sapiens; U-87MG ATCC; outline: as §1
[16] = molecular target: Cytochrome P450 2C9 (Homo sapiens, UniProt P11712); experiment: Inhibition of CYP2C9; assay type: ADME
Cytochrome P450 2C9, sequence (P11712 whole entry): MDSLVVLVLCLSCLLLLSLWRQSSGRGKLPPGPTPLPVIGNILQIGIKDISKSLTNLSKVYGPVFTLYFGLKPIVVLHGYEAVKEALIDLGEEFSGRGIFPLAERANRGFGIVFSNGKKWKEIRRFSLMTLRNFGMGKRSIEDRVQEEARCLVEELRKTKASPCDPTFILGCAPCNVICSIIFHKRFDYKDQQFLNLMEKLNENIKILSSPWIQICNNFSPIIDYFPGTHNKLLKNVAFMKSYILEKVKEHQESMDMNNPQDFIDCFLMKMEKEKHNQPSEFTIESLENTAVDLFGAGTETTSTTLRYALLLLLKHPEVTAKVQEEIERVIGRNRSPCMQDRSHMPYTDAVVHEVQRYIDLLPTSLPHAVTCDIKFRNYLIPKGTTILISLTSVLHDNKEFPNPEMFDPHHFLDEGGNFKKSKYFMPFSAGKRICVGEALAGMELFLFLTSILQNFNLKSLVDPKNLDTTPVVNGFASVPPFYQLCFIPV

RAC-beta serine/threonine-protein kinase, sequence (P31751 whole entry): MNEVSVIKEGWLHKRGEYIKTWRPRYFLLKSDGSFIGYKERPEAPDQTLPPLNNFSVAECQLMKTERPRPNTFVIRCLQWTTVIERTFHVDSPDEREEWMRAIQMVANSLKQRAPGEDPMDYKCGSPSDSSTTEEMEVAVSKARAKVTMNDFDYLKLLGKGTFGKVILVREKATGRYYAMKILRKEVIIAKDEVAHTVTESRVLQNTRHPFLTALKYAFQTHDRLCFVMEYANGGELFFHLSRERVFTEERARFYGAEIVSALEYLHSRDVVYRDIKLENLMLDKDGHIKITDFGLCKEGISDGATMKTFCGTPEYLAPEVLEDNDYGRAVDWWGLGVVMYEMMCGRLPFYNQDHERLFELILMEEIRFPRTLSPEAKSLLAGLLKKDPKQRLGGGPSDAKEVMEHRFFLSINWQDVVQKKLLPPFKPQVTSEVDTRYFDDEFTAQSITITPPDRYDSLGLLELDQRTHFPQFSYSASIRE

IC50 [1] [µM]	GI50 [2] [µM]	IC50 [3] [µM]	Structure (SMILES)	also measured
1.6	> 50	5.5	CNCc1cccc(-c2ncnc3[nH]cnc23)c1	
	4.5	0.033	Clc1ccc(C2(c3ccc(-c4ncnc5[nH]cnc45)cc3)CCNCC2)cc1	GI50 [4]: 5.7 µM; IC50 [5]: > 10 µM; IC50 [6]: 1.6 µM; GI50 [7]: 8.7 µM; Activity [8]: Active; Activity [9]: Active; IC50 [10]: 10 µM; IC50 [11]: 1.9 µM; IC50 [12]: 6 µM; Activity [13]: Active; IC50 [14]: > 10 µM; Activity [15]: Active; IC50 [16]: > 10 µM
6.9	> 50	5.2	CNCc1ccc(-c2ncnc3[nH]cnc23)cc1	
0.01	16	0.015	CNC(c1ccc(Cl)cc1)c1ccc(-c2ncnc3[nH]cnc23)cc1 (centres undefined)	
0.009	28		NC(c1ccc(Cl)cc1)c1ccc(-c2ncnc3[nH]cnc23)cc1 (centres undefined)	
0.4	32		NC(c1ccccc1)c1ccc(-c2ncnc3[nH]cnc23)cc1 (centres undefined)	
0.43	32	0.61	NC(Cc1ccccc1)c1ccc(-c2ncnc3[nH]cnc23)cc1 (centres undefined)	

Structure (SMILES)	IC50 [1] [µM]	GI50 [2] [µM]	IC50 [3] [µM]	also measured
NCCc1ccc(-c2ncnc3[nH]cnc23)cc1	9.5			
NCCc1cccc(-c2ncnc3[nH]cnc23)c1	3.2	> 50		

— ChEMBL document CHEMBL1139878, “Rapid evolution of 6-phenylpurine inhibitors of protein kinase B through structure-based design” (J Med Chem, 2007)
